Measured values taken from ChEMBL document CHEMBL2151001, “Indiacens A and B: prenyl indoles from the myxobacterium Sandaracinus amylolyticus” (2012).
Values after ≈ are worked out from the molar mass of the structure shown.

Assays:
Type in all cases: functional
[1] = tested on: Chromobacterium violaceum; assay: Antimicrobial activity against Chromobacterium violaceum by serial dilution method
Summary of the method: (§1)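 MIC by serial dilution in 96-well plates. Test bacteria grown in EBS medium (0.5% peptone, 0.5% glucose, 0.1% meat extract, 0.1% yeast extract, 50 mM HEPES, pH 7.0) at 30 °C with shaking at 160 rpm.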

Stutzerimonas stutzeri = assay: Antimicrobial activity against Pseudomonas stutzeri by serial dilution method; summary of the method: as §1
[2] = tested on: Mycolicibacterium diernhoferi; assay: Antimicrobial activity against Mycobacterium diernhoferi by serial dilution method; summary of the method: as §1
Escherichia coli = assay: Antimicrobial activity against Escherichia coli expressing mutant TOLC by serial dilution method
[3] = Antimicrobial activity against Arthrobacter rubellus by serial dilution method; summary of the method: as §1
Pimelobacter simplex = assay: Antimicrobial activity against Nocardioides simplex by serial dilution method; summary of the method: as §1
Mycobacterium lacticola = assay: Antimicrobial activity against Mycobacterium lacticola by serial dilution method; summary of the method: as §1
Mucor hiemalis = assay: Antimicrobial activity against Mucor hiemalis by serial dilution method
Summary of the method: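 Fungal MIC by serial dilution in 96-well plates. Organism cultivated in MYC medium (1.0% phytone peptone, 1.0% glucose, 1.19% HEPES, pH 7.0) at 30 °C, 160 rpm.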

SMILES	MIC [1] [µg/mL]	MIC (Stutzerimonas stutzeri) [µg/mL]	MIC [2] [µg/mL]	MIC (Escherichia coli) [µg/mL]	MIC [3] [µg/mL]	MIC (Pimelobacter simplex) [µg/mL]	MIC (Mycobacterium lacticola) [µg/mL]	MIC (Mucor hiemalis) [µg/mL]
C=C(C)/C=C/c1cccc2[nH]cc(C=O)c12 [INDIACEN A]	16.6 (≈ 78.6 µM)	> 33	16.6 (≈ 78.6 µM)	16.6 (≈ 78.6 µM)	16.6 (≈ 78.6 µM)	8.3 (≈ 39.3 µM)	16.6 (≈ 78.6 µM)	16.6 (≈ 78.6 µM)
CC(/C=C/c1cccc2[nH]cc(C=O)c12)=C\Cl [INDIACEN B]	33 (≈ 134 µM)	33 (≈ 134 µM)	> 33	33 (≈ 134 µM)	0.8 (≈ 3.26 µM)	3.3 (≈ 13.4 µM)	33 (≈ 134 µM)	16.6 (≈ 67.6 µM)
